UHRF1 binding: UHRF1 methylated DNA binding inhibitors, primary screen, counter-screen for MBD2 inhibitor project, biochemical, TR-FRET, human UHRF1, single concentration. E3 ubiquitin-protein ligase UHRF1 (Homo sapiens), Q96T88. UHRF1 binding to methylated oligo. inhibition, % at 4.4 µM. 370,000 compounds, 0.75% hits. AID 687016, 2013; in the data active means inhibition above about 21%;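 further: UHRF1 SRA domain binding a hemimethylated CpG hairpin DNA probe; 0% = median of test compound wells and 100% = reference inhibitor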
Target sequence (Q96T88 whole entry, looked up, the tested form may be a part): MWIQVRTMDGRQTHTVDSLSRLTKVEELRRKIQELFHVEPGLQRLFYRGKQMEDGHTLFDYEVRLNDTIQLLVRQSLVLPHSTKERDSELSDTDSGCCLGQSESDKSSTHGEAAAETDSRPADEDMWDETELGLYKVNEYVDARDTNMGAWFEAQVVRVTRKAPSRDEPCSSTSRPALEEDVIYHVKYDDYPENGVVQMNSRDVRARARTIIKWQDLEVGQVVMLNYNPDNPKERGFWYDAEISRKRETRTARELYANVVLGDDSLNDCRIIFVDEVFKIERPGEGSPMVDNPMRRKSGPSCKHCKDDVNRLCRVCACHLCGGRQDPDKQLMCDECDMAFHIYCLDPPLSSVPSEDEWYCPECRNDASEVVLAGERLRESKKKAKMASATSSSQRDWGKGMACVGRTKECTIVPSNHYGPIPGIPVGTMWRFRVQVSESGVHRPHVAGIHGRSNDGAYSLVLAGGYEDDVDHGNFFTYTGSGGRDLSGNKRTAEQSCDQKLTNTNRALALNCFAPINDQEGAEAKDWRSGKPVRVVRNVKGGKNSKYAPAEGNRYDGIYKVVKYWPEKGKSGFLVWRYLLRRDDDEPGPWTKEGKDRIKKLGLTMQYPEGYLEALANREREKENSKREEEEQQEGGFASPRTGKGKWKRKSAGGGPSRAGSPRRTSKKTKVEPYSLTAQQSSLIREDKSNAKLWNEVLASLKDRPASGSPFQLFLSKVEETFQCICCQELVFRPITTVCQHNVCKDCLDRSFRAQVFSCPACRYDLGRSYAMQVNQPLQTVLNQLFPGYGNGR
MBD2 inh: inhibitors of MBD2 binding to methylated DNA, primary screen, biochemical, TR-FRET, DNA-binding domain, human; Methyl-CpG-binding domain protein 2 (Homo sapiens), Q9UBB5; MBD2 binding to methylated oligonucleotide; inhibition, % at 4.4 µM; 370,000 compounds, 0.31% hits; in the data active means inhibition above about 13%
PRMT1 FP inh: PRMT1 methyltransferase inhibitors, primary screen, biochemical, fluorescence polarization. 370,000 compounds, 1.3% hits. recombinant PRMT1, activity-based probe fluorescence polarization. inhibition, % at 2.79 µM. Protein arginine N-methyltransferase 1 (Homo sapiens), Q99873;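 active means inhibition above about 21% made by adding two undisclosed values, limit read from the data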
ABHD5-PLIN5 inh: ABHD5-PLIN5 interaction inhibitors, primary screen, cell lysate, split luciferase complementation, luminescence; Perilipin-5 (Homo sapiens) + 1-acylglycerol-3-phosphate O-acyltransferase ABHD5 (Homo …; Split G. princeps luciferase complementation, 4 h; inhibition, % at 4 µM; 360,000 compounds, 0.78% hits; AID 602281, 2012;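 active means inhibition above the mean inhibition across every tested compound plus 3 SD, cut at about 22% in these data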;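 further: 0% = DMSO only wells and the 100% control is not disclosed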
RBBP9 inh: human RBBP9 inhibitors, primary screen, biochemical, fluorescence polarization, FP-Rh probe, HTS. recombinant RBBP9. AID 1515, 2009. 220,000 compounds, 0.2% hits. Serine hydrolase RBBP9 (Homo sapiens), O75884. inhibition, % at 7.94 µM;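 active means inhibition above the campaign mean of all tested compounds plus 3 SD, cut at about 14% in these data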;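 further: plate controls were DMSO wells with RBBP9 for no effect and wells lacking RBBP9 protein for full effect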
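Material: RBBP9 protein. Amount: RBBP9 at 2.5 µM in dispensed solution, before mixing. Schedule: 30 min then 45 min, 25 °C. Medium: Tris buffer pH 8.0, NaCl, Pluronic. Measured by: fluorescence polarization. Measure: percent inhibition from mP, scaled between DMSO and no-protein wells. Replication: one well per compound.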
LEDGF integ inh: blockers of LEDGF/p75-dependent integrase strand transfer – biochemical, TR-FRET, high throughput, primary screen. 370,000 compounds, 0.64% hits. TR-FRET IN-LEDGF/p75 DNA integration, Eu/Cy5. inhibition, % at 3.7 µM;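 active means inhibition above the screen-wide mean plus 3 SD, cut at about 13% in these data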;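 further: signal is the Cy5 over europium emission ratio at 671 and 618 nm; 0% = plate median of compound wells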
ABHD5 PLIN5 conf: ABHD5-PLIN5 interaction inhibitors, confirmation, biochemical, luminescence; shares compounds with ABHD5-PLIN5 inh; inhibition, % at 4 µM; 2,200 compounds, 67% hits; in the data active means inhibition above about 23%;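 further: 0% = DMSO vehicle wells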
HNF4 split-luc: HNF4 dimerization inhibitors, counter-screen for ABHD5-PLIN5 interaction inhibitor project, biochemical, split-luciferase complementation, luminescence. shares compounds with ABHD5-PLIN5 inh. inhibition, % at 4 µM. 2,200 compounds, 77% hits;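 active means mean inhibition across replicate wells exceeding the computed hit threshold, cut at about 13% in these data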;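 further: light from luciferase halves that rejoin when HNF4 fusion proteins dimerize; 0% = DMSO only wells and the 100% control is not given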
* hit, by the source's call; x = no result given. In the library only some 3.1% were active in any assay of this set; here they are far more common.

SMILES | UHRF1 binding | MBD2 inh | PRMT1 FP inh | ABHD5-PLIN5 inh | RBBP9 inh | LEDGF integ inh | ABHD5 PLIN5 conf | HNF4 split-luc
N#C/C(=C\c1c(N2CCOCC2)nc2ccccn2c1=O)C(=O)NC1CCS(=O)(=O)C1 (configuration not stated) | -1 | -11 | -1 | -5 | -7 | -1 | x | x
COC(=O)c1cc(-c2cccc(OC(F)(F)F)c2)c(=O)n2c1CCC2 | 1 | 3 | 3 | x | x | 12 | x | x
COCCN(CC(=O)NC1CCCCC1)C(=O)/C=C/C(=O)c1ccc(OC)cc1O | 2 | 4 | 21 | 62* | -7 | -5 | 102* | 106*
Cc1ccc(N2NC(=O)/C(=C/c3ccc(-c4ccc(Cl)c(C(=O)O)c4)o3)C2=O)cc1C | 4 | -2 | 4 | 1 | -1 | -2 | x | x
CC(=O)NC(Cc1ccccc1)C(=O)N1CCN(C(=O)c2ccco2)CC1 (configuration not stated) | x | x | x | 7 | -8 | x | x | x
COc1cccc(-c2nnc(SCC(=O)NCc3ccc4c(c3)OCO4)n2Cc2ccco2)c1 | -2 | -2 | -1 | 28* | -7 | 1 | 6 | 10
CN(C)Cc1c(O)ccc2c1O/C(=C\C=C\c1ccccc1)C2=O | -10 | -8 | 14 | 29* | -6 | 4 | 20 | 24*
COc1ccc(C2NCCc3c2[nH]c2ccccc32)cc1COc1ccc(F)cc1 (configuration not stated) | -2 | 1 | -1 | 29* | -4 | 1 | 16 | 18*
Cc1ccc(N2C(=O)CC(N3CCN(c4ccc(F)cc4)CC3)C2=O)c(C)c1 (configuration not stated) | 4 | 1 | 7 | -9 | x | 3 | x | x
CCOC(=O)N1CCN(Cc2c(O)ccc3ccccc23)CC1 | -1 | -1 | 16 | 27* | -1 | 0 | 51* | 89*
COC(=O)C(C)N(C(=O)c1cccc(Cl)c1)c1c(C)cccc1C (configuration not stated) | 0 | 0 | -2 | -5 | -7 | 0 | x | x
CN(C)C(=O)COc1ccc(C(=O)/C=C/c2cccnc2)cc1 | -1 | 3 | 4 | 28* | x | 0 | 52* | 46*
O=C(O)CCc1ccc(-c2ccc(Cl)cc2)o1 | -3 | 1 | 19 | 43* | -3 | -1 | -2 | 10
Cc1ccc2c(c1)C1CS(=O)(=O)N(C3CCCC3)C(=O)N1C2 (configuration not stated) | -1 | -5 | -1 | x | x | 1 | x | x
CN(C)/N=C/C=C1\CCC/C(=C/c2cccs2)C1=O | -1 | 0 | 3 | 30* | -4 | 5 | 25* | 29*
CCCCCCC(=O)NC1CCCCN(Cc2ccc(C)cc2)C1=O (configuration not stated) | 0 | 0 | -3 | x | x | -2 | x | x
COc1ccc(-c2c3c(cc(C)[n+]2[O-])oc2ccc(OC)cc23)cc1 | 20 | 10 | -1 | 7 | -7 | 1 | x | x
OCCN1CCN(Cc2cc(Br)cc(Br)c2O)CC1 | 3 | 3 | 2 | -1 | -4 | -4 | x | x
COc1ccc(C(=O)NCCNc2nc3ccc(C)cc3cc2C#N)cc1OC | -4 | -8 | -1 | 86* | x | 7 | -1 | 13*
